Test results published in ChEMBL document CHEMBL4725466, “Discovery and SAR of Novel Disubstituted Quinazolines as Dual PI3Kalpha/mTOR Inhibitors Targeting Breast Cancer” (ACS Med Chem Lett, 2020).
Converted amounts (≈) assume the structure as drawn. The source made the active and inactive calls. The calls are words filed in the database; no cut-off is given here.

What was measured:
[1] = biological target: PI3-kinase p110-alpha/p85-alpha (Homo sapiens, UniProt P42336); experiment: Inhibition of human PI3K p110alpha/p85alpha using PIP2 as substrate incubated for 10 mins followed by ATP addition and measured after 30 mins in presence of 10 uM ATP by HTRF assay; format: protein-complex assay
[2] = biological target: T1, PI3-kinase p110-alpha/p85-alpha (Homo sapiens) (UniProt P27986+P42336); experiment: Inhibition of human PI3K p110alpha/p85alpha at 10 uM using PIP2 as substrate incubated for 10 mins followed by ATP addition and measured after 30 mins in presence of 10 uM ATP by HTRF assay; format: protein-complex assay
[3] = biological target: T2, Serine/threonine-protein kinase mTOR (Homo sapiens, UniProt P42345); experiment: Inhibition of human mTOR using 4EBP1 as substrate after 120 mins by [gamma-33P]-ATP assay
[4] = biological target: T2, Serine/threonine-protein kinase mTOR; experiment: Inhibition of human mTOR at 10 uM using 4EBP1 as substrate after 120 mins by [gamma-33P]-ATP assay
Procedure, shortened: (§1)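 Single-point kinase screen by HotSpot radioisotope filter binding assay; compound at 10 μM with 10 μM ATP, reported as percent inhibition of PI3Kα and mTOR.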

[5] = Half life in CD1 mouse liver microsomes at 1 uM incubated for 60 mins under shaking condition by LC-MS/MS analysis; format: ADME, Microsome
Procedure, shortened: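 Metabolic stability in mouse liver microsomes with test compound at 1 μM; result expressed as t1/2 (min).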

[6] = Kinetic aqueous solubility of compound in 2% DMSO/Phosphate buffer saline incubated for 90 mins under shaking condition by; format: physicochemical; details: 2% DMSO/phosphate buffered saline, read-out: Kinetic_solubility
Procedure, shortened: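 Maximum kinetic aqueous solubility measured in 2% DMSO/phosphate-buffered saline, pH 7.4.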

[7] = biological target: T1, PI3-kinase p110-alpha/p85-alpha (Homo sapiens); experiment: Inhibition of human PI3K p110alpha/p85alpha at 10 uM using PIP2 as substrate incubated for 10 mins followed by ATP addition and measured after 30 mins in presence of 10 uM ATP by HTRF assay relative to control; format: protein-complex assay
[8] = biological target: T2, Serine/threonine-protein kinase mTOR; experiment: Inhibition of human mTOR at 10 uM using 4EBP1 as substrate after 120 mins by [gamma-33P]-ATP assay relative to control; procedure, shortened: as §1
[9] = system: MCF7; experiment: Antiproliferative activity against human MCF7 cells assessed as reduction in cell viability after 48 hrs by celltiter-glo 3D luminescent assay; format: functional, cell-based; details: MCF7, 48 h
Procedure, shortened: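 MCF7 cells grown in 3D culture, viability read by CellTiter-Glo 3D luminescence; dose–response curves run up to 15 μM to derive IC50.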

[10] = system: MDA-MB-468; experiment: Antiproliferative activity against human MDA-MB-468 cells assessed as cell viability at 10 uM after 48 hrs by celltiter-glo 2D luminescent assay relative to control; format: functional; details: read-out: Activity
Procedure, shortened: (§2)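 2D CellTiter-Glo luminescent viability screen, single 10 μM compound concentration, in MDA-MB-468, MDA-MB-231 and MCF7 breast cancer cells and in normal human dermal fibroblasts; output reported as percent of viable cells.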

[11] = Cytotoxicity against human primary fibroblasts assessed as cell viability at 10 uM after 48 hrs by celltiter-glo 2D luminescent assay relative to control; format: cell-based, Fibroblast; details: read-out: Activity; procedure, shortened: as §2
[12] = system: MCF7; experiment: Antiproliferative activity against human MCF7 cells assessed as cell viability at 10 uM after 48 hrs by celltiter-glo 2D luminescent assay relative to control; format: functional; details: read-out: Activity; procedure, shortened: as §2
[13] = biological target: T2, Serine/threonine-protein kinase mTOR; experiment: Inhibition of mTOR in human MCF7 cells assessed as reduction in phosphorylated P70S6K level after 4 hrs by Western blot analysis; format: cell-based; details: dose nM 62.5-125, time 4.0 hrs
Procedure, shortened: (§3)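 MCF7 cells treated for 4 h at 62.5 and 125 nM; lysates probed by Western blot for phospho-AKT(473), phospho-4EBP and phospho-P70S6.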

[14] = biological target: T2, Serine/threonine-protein kinase mTOR; experiment: Inhibition of mTOR in human MCF7 cells assessed as reduction in phosphorylated 4EBP level after 4 hrs by Western blot analysis; format: cell-based; details: dose nM 62.5-125, time 4.0 hrs; procedure, shortened: as §3
[15] = system: MDA-MB-231; experiment: Antiproliferative activity against human MDA-MB-231 cells assessed as cell viability at 10 uM after 48 hrs by celltiter-glo 2D luminescent assay relative to control; format: functional; details: read-out: Activity; procedure, shortened: as §2
[16] = system: MCF7; experiment: Inhibition of PI3K in human MCF7 cells assessed as reduction in AKT phosphorylation at 473 residue after 4 hrs by Western blot analysis; format: cell-based; details: dose nM 62.5-125, time 4.0 hrs; procedure, shortened: as §3

Sequence of PI3-kinase p110-alpha/p85-alpha (P27986 whole entry): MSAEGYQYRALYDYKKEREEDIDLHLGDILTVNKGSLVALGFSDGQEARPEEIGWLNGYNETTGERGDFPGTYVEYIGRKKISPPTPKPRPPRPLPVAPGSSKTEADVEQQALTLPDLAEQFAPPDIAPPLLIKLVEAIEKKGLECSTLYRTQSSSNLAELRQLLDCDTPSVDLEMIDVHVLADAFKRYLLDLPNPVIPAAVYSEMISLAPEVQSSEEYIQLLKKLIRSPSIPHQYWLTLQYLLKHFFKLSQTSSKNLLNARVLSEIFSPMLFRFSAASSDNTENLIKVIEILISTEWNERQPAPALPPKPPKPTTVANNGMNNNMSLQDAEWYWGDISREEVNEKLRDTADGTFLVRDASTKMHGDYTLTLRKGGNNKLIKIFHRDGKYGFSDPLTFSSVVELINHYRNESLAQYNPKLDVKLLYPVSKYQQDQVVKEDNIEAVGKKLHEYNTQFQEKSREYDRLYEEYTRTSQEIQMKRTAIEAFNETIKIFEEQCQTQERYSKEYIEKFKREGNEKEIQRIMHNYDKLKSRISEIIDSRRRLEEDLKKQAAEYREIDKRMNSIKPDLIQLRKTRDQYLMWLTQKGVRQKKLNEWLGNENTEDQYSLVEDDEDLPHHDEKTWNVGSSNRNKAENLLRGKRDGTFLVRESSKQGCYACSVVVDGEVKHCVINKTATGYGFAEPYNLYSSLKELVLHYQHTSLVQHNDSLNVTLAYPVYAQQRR
Sequence of PI3-kinase p110-alpha/p85-alpha (P42336 whole entry): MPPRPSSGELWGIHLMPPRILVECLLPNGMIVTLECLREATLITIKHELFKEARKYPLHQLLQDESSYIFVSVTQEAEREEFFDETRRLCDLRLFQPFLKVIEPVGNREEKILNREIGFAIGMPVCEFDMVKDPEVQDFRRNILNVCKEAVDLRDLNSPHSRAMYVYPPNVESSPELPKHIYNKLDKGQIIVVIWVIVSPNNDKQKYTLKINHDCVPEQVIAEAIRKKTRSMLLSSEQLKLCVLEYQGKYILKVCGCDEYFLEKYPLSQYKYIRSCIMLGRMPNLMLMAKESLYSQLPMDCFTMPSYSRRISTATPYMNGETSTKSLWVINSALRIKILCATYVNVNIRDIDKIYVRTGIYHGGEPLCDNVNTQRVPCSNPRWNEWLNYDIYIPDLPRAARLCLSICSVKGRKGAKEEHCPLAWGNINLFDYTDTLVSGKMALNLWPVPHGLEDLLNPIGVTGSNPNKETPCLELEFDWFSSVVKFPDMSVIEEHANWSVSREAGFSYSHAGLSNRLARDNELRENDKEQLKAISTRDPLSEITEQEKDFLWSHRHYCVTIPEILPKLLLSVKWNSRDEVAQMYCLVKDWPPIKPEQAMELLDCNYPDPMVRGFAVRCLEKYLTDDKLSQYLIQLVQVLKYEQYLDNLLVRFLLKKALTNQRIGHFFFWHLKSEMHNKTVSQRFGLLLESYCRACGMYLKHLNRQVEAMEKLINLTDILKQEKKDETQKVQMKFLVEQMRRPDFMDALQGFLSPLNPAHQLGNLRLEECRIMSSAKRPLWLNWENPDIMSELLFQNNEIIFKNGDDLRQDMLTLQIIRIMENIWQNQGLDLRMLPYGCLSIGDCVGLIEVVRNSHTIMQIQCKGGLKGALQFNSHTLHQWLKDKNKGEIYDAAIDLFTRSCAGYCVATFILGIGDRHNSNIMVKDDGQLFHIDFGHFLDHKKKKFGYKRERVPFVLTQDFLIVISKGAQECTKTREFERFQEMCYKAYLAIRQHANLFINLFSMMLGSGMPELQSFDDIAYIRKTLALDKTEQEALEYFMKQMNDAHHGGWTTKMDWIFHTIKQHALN

IC50 [1] [µM]	inhibition [2]	IC50 [3] [µM]	inhibition [4]	half-life at 1 µM [5] [min]	solubility kinetic at 1.5 h [6] [µM]	inhibition [7] [%]	inhibition [8] [%]	IC50 [9] [µM]	inhibition [13]	inhibition [14]	SMILES	viability at 10 µM [10] [%]	viability at 48 h, 10 µM [11] [%]	viability at 10 µM [12] [%]	viability at 10 µM [15] [%]	inhibition [16]
	Active		Active	> 60	4.3 (≈ 2.65 µg/mL)	56	70				O=C(Nc1ccc(-c2nc(N3CCOCC3)c3ccccc3n2)cc1)Nc1ccc(S(=O)(=O)Nc2ccc(F)cc2F)cc1					
	Active		Active	> 60	< 2	54	60				O=C(Nc1ccc(-c2nc(N3CCOCC3)c3ccccc3n2)cc1)Nc1ccc(S(=O)(=O)Nc2ccc(F)cc2)cc1					
	Active		Active	23.5	< 2	63	75				O=C(Nc1ccc(-c2nc(N3CCOCC3)c3ccccc3n2)cc1)Nc1ccc(S(=O)(=O)Nc2ccccc2)cc1					

More lines, now with the values behind:

SMILES	IC50 [1] [µM]	inhibition [2]	IC50 [3] [µM]	inhibition [4]	half-life at 1 µM [5] [min]	solubility kinetic at 1.5 h [6] [µM]	inhibition [7] [%]	inhibition [8] [%]	IC50 [9] [µM]	inhibition [13]	inhibition [14]	viability at 10 µM [10] [%]	viability at 48 h, 10 µM [11] [%]	viability at 10 µM [12] [%]	viability at 10 µM [15] [%]	inhibition [16]
O=S(=O)(Nc1nccs1)c1ccc(Nc2nc(N3CCOCC3)c3ccccc3n2)cc1	6.9	Active	11.4	Active	52	42.6 (≈ 20 µg/mL)										
CC(=O)Nc1ccc(NC(=O)Nc2ccc(-c3nc(N4CCOCC4)c4ccccc4n3)cc2)cc1	0.0007	Active		Active	> 60	< 2			0.2	Dose-dependent effect	Dose-dependent effect	50	71	29	69	Dose-dependent effect
